Data: ChEMBL document CHEMBL3102776, “Synthesis and biological evaluation of farnesylthiosalicylamides as potential anti-tumor agents” (Bioorg Med Chem, 2014)
pIC50: −log10 of the molar value. In brackets after ≈: the same amount, converted by molar mass. Values belong to the compound of their own block, whether it stands above or below them.

Experiments:
[1] = Cytotoxicity against human SGC7901 cells after 48 hrs by MTT assay; format: functional, cell-based; settings: SGC-7901, 48 h
How it was run: (§1)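 Cells seeded at 10⁴ per well in DMEM with 10% FBS and grown overnight. Compound at a range of concentrations for 48 h, in triplicate. MTT (5 mg mL⁻¹ stock) added for the last 4 h, formazan dissolved in DMSO, absorbance read at 570 nm. Percent inhibition used to derive IC50. Values are mean ± SEM of at least three independent experiments.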

[2] = Cytotoxicity against human PANC1 cells after 48 hrs by MTT assay; format: functional, cell-based; settings: PANC-1, 48 h; how it was run: as §1
[3] = Cytotoxicity against human H460 cells after 48 hrs by MTT assay; format: functional, cell-based; settings: NCI-H460, 48 h; how it was run: as §1
EJ = assay: Cytotoxicity against human EJ cells after 48 hrs by MTT assay; format: functional, cell-based; how it was run: as §1
MCF7 = assay: Cytotoxicity against human MCF7 cells after 48 hrs by MTT assay; format: functional, cell-based; settings: MCF7, 48 h; how it was run: as §1
SK-OV-3 = assay: Cytotoxicity against human SKOV3 cells after 48 hrs by MTT assay; format: functional, cell-based; settings: SK-OV-3, 48 h; how it was run: as §1
SMMC-7721 = assay: Cytotoxicity against human SMMC7721 cells after 48 hrs by MTT assay; format: functional, cell-based; settings: SMMC-7721, 48 h; how it was run: as §1
[4] = Aqueous solubility of the compound in 10% PEG400 aqueous solution after 24 hrs by HPLC analysis; format: physicochemical
How it was run: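 Roughly 20.0 mg of solid in 5 mL of 10% PEG400 in water. Sonicated 10 min, then stirred 24 h at 25 °C in a water bath. Centrifuged 10 min at 10,000 rpm and the supernatant passed through a microporous membrane. Concentration measured by HPLC against a standard curve.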

[5] = Lipophilicity, log P of the compound in 10% PEG400 aqueous solution; format: physicochemical

SMILES: CC(C)=CCC/C(C)=C/CC/C(C)=C/CSc1ccccc1C(=O)NCCN
- pIC50 [1]: 4.47
- pIC50 [2]: < 4.30
- pIC50 [3]: 4.44
- pIC50 (EJ): < 4.30
- pIC50 (MCF7): 4.54
- pIC50 (SK-OV-3): 4.50
- pIC50 (SMMC-7721): 4.60

SMILES: CC(C)=CCC/C(C)=C/CC/C(C)=C/CSc1ccccc1C(=O)NCCCCN
- pIC50 [1]: 4.95
- pIC50 [2]: 4.98
- pIC50 [3]: 4.90
- pIC50 (EJ): 4.88
- pIC50 (MCF7): 4.95
- pIC50 (SK-OV-3): 5.11
- pIC50 (SMMC-7721): 4.82

SMILES: CNC(=O)c1cc(Oc2ccc(NC(=O)Nc3ccc(Cl)c(C(F)(F)F)c3)cc2)ccn1 [SORAFENIB]
- pIC50 [1]: 4.94
- pIC50 [2]: 4.91
- pIC50 [3]: 4.97
- pIC50 (EJ): 4.64
- pIC50 (MCF7): 5.04
- pIC50 (SK-OV-3): 5.03
- pIC50 (SMMC-7721): 4.73

SMILES: CC(C)=CCC/C(C)=C/CC/C(C)=C/CSc1ccccc1C(=O)NCCCCNC(=O)c1ccccc1SC/C=C(\C)CC/C=C(\C)CCC=C(C)C
- pIC50 [1]: < 4.30
- pIC50 [2]: < 4.30
- pIC50 [3]: < 4.30
- pIC50 (EJ): < 4.30
- pIC50 (MCF7): 4.34
- pIC50 (SK-OV-3): < 4.30
- pIC50 (SMMC-7721): < 4.30

SMILES: CC(C)=CCC/C(C)=C/CC/C(C)=C/CSc1ccccc1C(=O)NCCCN
- pIC50 [1]: 4.89
- pIC50 [2]: 4.93
- pIC50 [3]: 4.69
- pIC50 (EJ): 4.76
- pIC50 (MCF7): 4.86
- pIC50 (SK-OV-3): 4.91
- pIC50 (SMMC-7721): 4.97

- solubility at 24 h [4]: 18 mg/mL (≈ 40.6 mM)
- logP [5]: 5.98
SMILES: CC(C)=CCC/C(C)=C/CC/C(C)=C/CSc1ccccc1C(=O)NCCCCCN
- pIC50 [1]: 5.13
- pIC50 [2]: 5.12
- pIC50 [3]: 5.05
- pIC50 (EJ): 5.01
- pIC50 (MCF7): 5.11
- pIC50 (SK-OV-3): 5.15
- pIC50 (SMMC-7721): 5.04

SMILES: CC(C)=CCC/C(C)=C/CC/C(C)=C/CSc1ccccc1C(=O)NCCCCCCN
- pIC50 [1]: 5.10
- pIC50 [2]: 5.06
- pIC50 [3]: 5.12
- pIC50 (EJ): 5.00
- pIC50 (MCF7): 5.10
- pIC50 (SK-OV-3): 5.12
- pIC50 (SMMC-7721): 5.10

SMILES: CC(C)=CCC/C(C)=C/CC/C(C)=C/CSc1ccccc1C(=O)NCCOCCNC(=O)c1ccccc1SC/C=C(\C)CC/C=C(\C)CCC=C(C)C
- pIC50 [1]: 4.36
- pIC50 [2]: 4.53
- pIC50 [3]: 4.36
- pIC50 (EJ): 4.56
- pIC50 (MCF7): 4.52
- pIC50 (SK-OV-3): 4.46
- pIC50 (SMMC-7721): 4.54
